Tests used:
[1] = system: SW1990 and A427 xenograft; assay: Preclinical mouse xenograft models; assay type: in vivo; settings: corresponding to a 70% (or greater) inhibition of plasma SDMA; data not shown
[2] = Phase I study NCT03854227: DLTs and adverse events; assay type: in vivo, human
How it was run: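 Open-label, multicentre first-in-human trial in adults (ECOG 0–1) with advanced or metastatic tumours. Oral test compound, q.d. or b.i.d., on an empty stomach in continuous 28-day cycles. Part 1 started at 0.5 mg q.d., with escalation guided by a two-parameter Bayesian logistic regression model on cycle 1 DLTs. Part 2 ran at 6 mg q.d. AEs were graded by CTCAE 5.0 and summarised descriptively by dose level.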

[3] = Part 2 N = 26, 6 mg q.d., any grade
[4] = Part 2 N = 26, 6 mg q.d., grade ≥3
[5] = overall (part 1 + part 2), N=54

Compound: Cc1ncnc2c1ccn2[C@@H]1C[C@H](Oc2cc(C(F)F)c(F)c3c2CNCC3)[C@@H](O)[C@H]1O [PF-06939999]
- Tumor growth inhibition [1]: ~100%
- TRAE Anemia ([2]; Part 1 N = 28, any grade): 12 (43) n (%)
- TRAE Any ([2]; Part 1 N = 28, any grade): 24 (86) n (%)
- TRAE Decreased appetite ([2]; Part 1 N = 28, any grade): 6 (21) n (%)
- TRAE Dysgeusia ([2]; Part 1 N = 28, any grade): 9 (32) n (%)
- TRAE Dyspepsia ([2]; Part 1 N = 28, any grade): 2 (7) n (%)
- TRAE Fatigue ([2]; Part 1 N = 28, any grade): 9 (32) n (%)
- TRAE Hypomagnesemia ([2]; Part 1 N = 28, any grade): 4 (14) n (%)
- TRAE Leukopenia ([2]; Part 1 N = 28, any grade): 3 (11) n (%)
- TRAE Nausea ([2]; Part 1 N = 28, any grade): 8 (29) n (%)
- TRAE Neutropenia ([2]; Part 1 N = 28, any grade): 3 (11) n (%)
- TRAE Thrombocytopenia (including platelet count decreased) ([2]; Part 1 N = 28, any grade): 9 (32) n (%)
- TRAE Vomiting ([2]; Part 1 N = 28, any grade): 1 (4) n (%)
- TRAE Weight decreased ([2]; Part 1 N = 28, any grade): 0 n (%)
- TRAE Anemia ([2]; Part 1 N = 28, grade ≥3): 8 (29) n (%)
- TRAE Any ([2]; Part 1 N = 28, grade ≥3): 12 (43) n (%)
- TRAE Decreased appetite ([2]; Part 1 N = 28, grade ≥3): 0 n (%)
- TRAE Dysgeusia ([2]; Part 1 N = 28, grade ≥3): 0 n (%)
- TRAE Dyspepsia ([2]; Part 1 N = 28, grade ≥3): 0 n (%)
- TRAE Fatigue ([2]; Part 1 N = 28, grade ≥3): 2 (7) n (%)
- TRAE Hypomagnesemia ([2]; Part 1 N = 28, grade ≥3): 0 n (%)
- TRAE Leukopenia ([2]; Part 1 N = 28, grade ≥3): 0 n (%)
- TRAE Nausea ([2]; Part 1 N = 28, grade ≥3): 0 n (%)
- TRAE Neutropenia ([2]; Part 1 N = 28, grade ≥3): 1 (4) n (%)
- TRAE Thrombocytopenia (including platelet count decreased) ([2]; Part 1 N = 28, grade ≥3): 6 (21) n (%)
- TRAE Vomiting ([2]; Part 1 N = 28, grade ≥3): 0 n (%)
- TRAE Weight decreased ([2]; Part 1 N = 28, grade ≥3): 0 n (%)
- TRAE Anemia [2, 3]: 11 (42) n (%)
- TRAE Any [2, 3]: 21 (81) n (%)
- TRAE Decreased appetite [2, 3]: 7 (27) n (%)
- TRAE Dysgeusia [2, 3]: 3 (12) n (%)
- TRAE Dyspepsia [2, 3]: 4 (15) n (%)
- TRAE Fatigue [2, 3]: 6 (23) n (%)
- TRAE Hypomagnesemia [2, 3]: 1 (4) n (%)
- TRAE Leukopenia [2, 3]: 2 (8) n (%)
- TRAE Nausea [2, 3]: 9 (35) n (%)
- TRAE Neutropenia [2, 3]: 1 (4) n (%)
- TRAE Thrombocytopenia (including platelet count decreased) [2, 3]: 13 (50) n (%)
- TRAE Vomiting [2, 3]: 3 (12) n (%)
- TRAE Weight decreased [2, 3]: 3 (12) n (%)
- TRAE Anemia [2, 4]: 7 (27) n (%)
- TRAE Any [2, 4]: 11 (42) n (%)
- TRAE Decreased appetite [2, 4]: 0 n (%)
- TRAE Dysgeusia [2, 4]: 0 n (%)
- TRAE Dyspepsia [2, 4]: 0 n (%)
- TRAE Fatigue [2, 4]: 1 (4) n (%)
- TRAE Hypomagnesemia [2, 4]: 0 n (%)
- TRAE Leukopenia [2, 4]: 1 (4) n (%)
- TRAE Nausea [2, 4]: 0 n (%)
- TRAE Neutropenia [2, 4]: 1 (4) n (%)
- TRAE Thrombocytopenia (including platelet count decreased) [2, 4]: 6 (23) n (%)
- TRAE Vomiting [2, 4]: 0 n (%)
- TRAE Weight decreased [2, 4]: 0 n (%)
- TRAE Anemia ([2]; Total N = 54, any grade): 23 (43) n (%)
- TRAE Any ([2]; Total N = 54, any grade): 45 (83) n (%)
- TRAE Decreased appetite ([2]; Total N = 54, any grade): 13 (24) n (%)
- TRAE Dysgeusia ([2]; Total N = 54, any grade): 12 (22) n (%)
- TRAE Dyspepsia ([2]; Total N = 54, any grade): 6 (11) n (%)
- TRAE Fatigue ([2]; Total N = 54, any grade): 15 (28) n (%)
- TRAE Hypomagnesemia ([2]; Total N = 54, any grade): 5 (9) n (%)
- TRAE Leukopenia ([2]; Total N = 54, any grade): 5 (9) n (%)
- TRAE Nausea ([2]; Total N = 54, any grade): 17 (32) n (%)
- TRAE Neutropenia ([2]; Total N = 54, any grade): 4 (7) n (%)
- TRAE Thrombocytopenia (including platelet count decreased) ([2]; Total N = 54, any grade): 22 (41) n (%)
- TRAE Vomiting ([2]; Total N = 54, any grade): 4 (7) n (%)
- TRAE Weight decreased ([2]; Total N = 54, any grade): 3 (6) n (%)
- TRAE Anemia ([2]; Total N = 54, grade ≥3): 15 (28) n (%)
- TRAE Any ([2]; Total N = 54, grade ≥3): 23 (43) n (%)
- TRAE Decreased appetite ([2]; Total N = 54, grade ≥3): 0 n (%)
- TRAE Dysgeusia ([2]; Total N = 54, grade ≥3): 0 n (%)
- TRAE Dyspepsia ([2]; Total N = 54, grade ≥3): 0 n (%)
- TRAE Fatigue ([2]; Total N = 54, grade ≥3): 3 (6) n (%)
- TRAE Hypomagnesemia ([2]; Total N = 54, grade ≥3): 0 n (%)
- TRAE Leukopenia ([2]; Total N = 54, grade ≥3): 1 (2) n (%)
- TRAE Nausea ([2]; Total N = 54, grade ≥3): 0 n (%)
- TRAE Neutropenia ([2]; Total N = 54, grade ≥3): 2 (4) n (%)
- TRAE Thrombocytopenia (including platelet count decreased) ([2]; Total N = 54, grade ≥3): 12 (22) n (%)
- TRAE Vomiting ([2]; Total N = 54, grade ≥3): 0 n (%)
- TRAE Weight decreased ([2]; Total N = 54, grade ≥3): 0 n (%)
- Patients who discontinued treatment due to AEs ([2]; all 54 patients, 6 patients): 11%
- Recommended part 2 dose (RP2D) ([2]; oral, selected from safety and PK/PD modeling): 6 mg q.d.
- Grade ≥3 TRAE Anemia [2, 5]: 28%
- Grade ≥3 TRAE Fatigue [2, 5]: 6%
- Grade ≥3 TRAE Neutropenia [2, 5]: 4%

— publication PMC11047177 (ESMO Open, 2024)
